Here are results for one molecule from ChEMBL document CHEMBL4715824, “Chemical Proteomic Characterization of a Covalent KRASG12C Inhibitor” (ACS Med Chem Lett, 2018).

As a reminder, the pIC50 is the IC50 on a negative log10 scale, so that one unit is a factor of ten.

One test addresses T1, Reticulon-4 (Homo sapiens, UniProt Q9NQC3).
T1 sequence (Q9NQC3 whole entry): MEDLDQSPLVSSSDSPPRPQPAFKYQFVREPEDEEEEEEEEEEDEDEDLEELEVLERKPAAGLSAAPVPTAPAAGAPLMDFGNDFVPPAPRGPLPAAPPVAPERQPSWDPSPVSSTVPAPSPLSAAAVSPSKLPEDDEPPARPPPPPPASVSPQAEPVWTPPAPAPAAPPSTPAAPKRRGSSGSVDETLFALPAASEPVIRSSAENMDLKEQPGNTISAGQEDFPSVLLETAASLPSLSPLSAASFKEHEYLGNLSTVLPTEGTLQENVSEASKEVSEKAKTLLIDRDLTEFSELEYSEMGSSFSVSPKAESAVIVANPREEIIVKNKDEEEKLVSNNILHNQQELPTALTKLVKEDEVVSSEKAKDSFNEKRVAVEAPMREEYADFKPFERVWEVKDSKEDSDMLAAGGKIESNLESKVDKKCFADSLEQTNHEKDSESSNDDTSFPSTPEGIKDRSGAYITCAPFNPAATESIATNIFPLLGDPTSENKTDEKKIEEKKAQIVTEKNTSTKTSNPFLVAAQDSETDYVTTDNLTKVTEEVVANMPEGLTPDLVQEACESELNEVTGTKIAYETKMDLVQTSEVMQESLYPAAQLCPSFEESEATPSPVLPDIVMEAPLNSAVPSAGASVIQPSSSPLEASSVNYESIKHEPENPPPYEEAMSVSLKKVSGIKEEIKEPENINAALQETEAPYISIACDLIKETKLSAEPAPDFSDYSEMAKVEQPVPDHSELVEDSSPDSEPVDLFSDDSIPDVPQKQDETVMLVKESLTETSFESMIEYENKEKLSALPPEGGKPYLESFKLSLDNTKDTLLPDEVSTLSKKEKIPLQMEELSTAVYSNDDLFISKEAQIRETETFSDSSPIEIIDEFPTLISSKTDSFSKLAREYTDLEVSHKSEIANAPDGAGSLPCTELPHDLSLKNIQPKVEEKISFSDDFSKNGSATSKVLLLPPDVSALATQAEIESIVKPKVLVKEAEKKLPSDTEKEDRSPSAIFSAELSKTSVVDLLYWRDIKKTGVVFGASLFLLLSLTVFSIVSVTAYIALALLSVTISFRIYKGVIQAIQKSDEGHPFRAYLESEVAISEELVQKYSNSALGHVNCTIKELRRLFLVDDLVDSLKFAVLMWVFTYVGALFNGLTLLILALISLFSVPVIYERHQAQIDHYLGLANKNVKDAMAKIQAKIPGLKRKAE
Kind of test: Covalent binding affinity to RTN4 at Cys1101 residue in human NCI-H358 cells assessed as reduction of log2 H/L ratio for tryptic peptide […] incubated for 4 hrs followed by cell lysis and subsequently labelled with light thiol probe N-((S)-18-iodo-11-isopropyl-10,13,17-trioxo-3,6-dioxa-9,12,16-triazaoctadecyl)-6-((4R,5S)-5-methyl-2-oxoimidazolidin-4-yl)hexanamide and heavy thiol probe 4 for 1 hr under dark conditions followed by tryptic digestion for overnight and measured by discovery ABPP based nano LC-MS/MS analysis. The gist of the method: (§1)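 H358 cells were treated 4 h with DMSO, 0.08, 0.4, 2 or 10 μM, each paired with DMSO control cells, in biological duplicate. After lysis and denaturation, treated lysate took heavy thiol probe and control lysate took light probe. Lysates were combined equally, and probe-labelled tryptic peptides were streptavidin-enriched. Peptides were run twice by 180 min data-dependent nano LC-MS/MS. Hits needed log2 H/L below −0.776 (3σ) plus a dose-dependent decrease.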

The target of test [1] is T2, Reticulon-4 (Homo sapiens) (UniProt Q9NQC3).
T2 sequence (whole entry): T1 sequence (Q9NQC3 whole entry)
Kind of test: Covalent binding affinity to RTN4 at Cys1101 residue in human NCI-H358 cells assessed as log2 H/L ratio at 10 uM pretreated for 3 hrs followed by N-(((6S,7R)-7-(4-chloro-3-fluorophenyl)-1,4-oxazepan-6-yl)methyl)-2-hydroxyacetamide treatment for 3 hrs by competitive TMT click chemistry pull-down experiment based LC-MS/MS analysis. To be noted: time 6.0 hrs. Format: cell-based. The gist of the method:
(§2)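 H358 cells were pretreated with DMSO (n = 3) or 10 μM compound for 3 h, then 2 μM alkyne probe was added for another 3 h. Cells were lysed, clicked onto azide-agarose resin, digested, TMT-labelled and pooled. The pool was fractionated by high-pH HPLC and each fraction run twice by 60 min low-pH nano LC-MS/MS. Readout was log2 compound/DMSO normalized reporter intensity, with a least-squares means test and FDR adjustment.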

Test [2] concerns the target T3, Synaptic vesicle membrane protein VAT-1 homolog (Homo sapiens, UniProt Q99536).
T3 sequence (Q99536 whole entry): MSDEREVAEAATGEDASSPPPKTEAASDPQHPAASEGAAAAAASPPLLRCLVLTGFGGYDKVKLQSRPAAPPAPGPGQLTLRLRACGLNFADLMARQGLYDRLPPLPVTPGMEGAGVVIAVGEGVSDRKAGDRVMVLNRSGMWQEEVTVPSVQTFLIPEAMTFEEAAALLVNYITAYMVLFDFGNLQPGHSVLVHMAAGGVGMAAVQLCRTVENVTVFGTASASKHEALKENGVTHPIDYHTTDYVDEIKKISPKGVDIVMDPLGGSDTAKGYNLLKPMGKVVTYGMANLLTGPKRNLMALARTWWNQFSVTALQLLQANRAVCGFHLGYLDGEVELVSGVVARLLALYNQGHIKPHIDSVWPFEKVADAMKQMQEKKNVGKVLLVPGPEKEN
Kind of test: Covalent binding affinity to VAT1 at Cys residue in human NCI-H358 cells assessed as reduction of log2 H/L ratio for tryptic peptide […] incubated for 4 hrs followed by cell lysis and subsequently labelled with light thiol probe N-((S)-18-iodo-11-isopropyl-10,13,17-trioxo-3,6-dioxa-9,12,16-triazaoctadecyl)-6-((4R,5S)-5-methyl-2-oxoimidazolidin-4-yl)hexanamide and heavy thiol probe 4 for 1 hr under dark conditions followed by tryptic digestion for overnight and measured by discovery ABPP based nano LC-MS/MS analysis. The gist of the method: as §1

Test [3] concerns the target Fatty acid-binding protein 5 (Homo sapiens) (UniProt Q01469). Kind of test: Covalent binding affinity to FABP5 at Cys67 residue in human NCI-H358 cells assessed as log2 H/L ratio at 10 uM pretreated for 3 hrs followed by N-(((6S,7R)-7-(4-chloro-3-fluorophenyl)-1,4-oxazepan-6-yl)methyl)-2-hydroxyacetamide treatment for 3 hrs by competitive TMT click chemistry pull-down experiment based LC-MS/MS analysis. Format: cell-based. As to conditions: time 6.0 hrs. The gist of the method: as §2

The species entered for the next test is Homo sapiens. Nature of the test: Covalent inhibition of GDP bound His-tagged KRAS G12C/C51L/C80L/C118S mutant (1 to 169 residues) (unknown origin) expressed in Escherichia coli assessed as enzyme-compound adduct formation at Cys12 residue by measuring ratio of Kinact/Ki measured up to 20 mins by mass spectrometry analysis. As to conditions: time min <=20. The gist of the method:
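KRAS G12C was held fixed at 2 μM and incubated with varying compound concentrations. Fraction of covalent Cys12 adduct over time was measured by intact-protein LC-MS, and kinact/KI was calculated from these kinetic data.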

pIC50: −log10 of the molar value.

Sequence of Fatty acid-binding protein 5 (Homo sapiens) (Q01469 whole entry): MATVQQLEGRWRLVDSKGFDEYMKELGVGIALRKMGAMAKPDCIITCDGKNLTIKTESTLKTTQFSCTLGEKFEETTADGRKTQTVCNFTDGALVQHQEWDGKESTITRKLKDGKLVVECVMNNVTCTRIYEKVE

With `C=CC(=O)N1CCN(c2ncnc3c(F)c(-c4c(O)cccc4F)c(Cl)cc23)CC1`, the pIC50 was 4.84 at Reticulon-4 and 5.35 in test [2]. In addition, the Ratio in test [1] was -0.4; in test [3], -1.3; in the test listed under Homo sapiens it was 501 M⁻¹ s⁻¹.
